Measurements taken from ChEMBL document CHEMBL1122807, “2-Substituted thiazolidine-4(R)-carboxylic acids as prodrugs of L-cysteine. Protection of mice against acetaminophen hepatotoxicity” (1984).

Columns and labels:
[1] = tested on: Mus musculus; assay: Compound was evaluated for its protective activity against acetaminophen (750 mg ([…]) /kg) toxicity, given intraperitoneally in mice and the number of animals with liver necrosis was determined
[2] = tested on: Mus musculus; assay: Compound was evaluated for its protective activity against acetaminophen (750 mg ([…]) /kg) toxicity, given intraperitoneally in mice and the number of animals with liver necrosis was determined after 3h; type: functional
Procedure, shortened: (§1)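 Overnight-fasted (16 h) Swiss-Webster mice received acetaminophen 750 mg/kg ip, then test agent 2.45 mmol/kg ip 0.5 h later. Agents were made at 15 mg/mL in sterile 0.1 N NaHCO3 (one in sterile water), pH 6.5–7.5, and used within 1 h. Liver sections from the first 18 animals per agent were coded and graded 0 to 4+ blind. Results pooled from ≥3 replicate experiments.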

[3] = tested on: Mus musculus; assay: Compound was evaluated for its protective activity against acetaminophen (750 mg ([…]) /kg) toxicity, given intraperitoneally in mice and the number of animals with liver necrosis was determined after 0h; type: functional
[4] = tested on: Mus musculus; assay: Compound was evaluated for its protective activity against acetaminophen (750 mg ([…]) /kg) toxicity, given intraperitoneally in mice and the number of animals with liver necrosis was determined after 2 hr; type: functional
Procedure, shortened: as §1

[5] = tested on: Mus musculus; assay: Compound was evaluated for its protective activity against acetaminophen (750 mg ([…]) /kg) toxicity, given intraperitoneally in mice and the survival of the mice was determined at 48 h; 23/26; type: functional
Procedure, shortened: (§2)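 Swiss-Webster mice were fasted overnight (16 h) before use. Test compound, made up as a 15 mg/mL solution in sterile 0.1 N NaHCO3 (pH 6.5–7.5) and used within 1 h of preparation, was given at 2.45 mmol/kg ip 0.5 h after acetaminophen ip. Survivors were counted at 48 h. Counts are cumulative over at least three replicate experiments run at different times.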

[6] = tested on: Mus musculus; assay: Compound was evaluated for its protective activity against acetaminophen (750 mg ([…]) /kg) toxicity, given intraperitoneally in mice and the survival of the mice was determined at 48 h; 0/18; type: functional
Procedure, shortened: as §2

[7] = tested on: Mus musculus; assay: Compound was evaluated for its protective activity against acetaminophen (750 mg ([…]) /kg), given intraperitoneally) in mice and the number of animals with liver necrosis was determined after 3h; type: functional
Procedure, shortened: as §1

[8] = tested on: Mus musculus; assay: Compound was evaluated for its protective activity against acetaminophen (750 mg ([…]) /kg) toxicity, given intraperitoneally in mice and the number of animals with liver necrosis was determined after 1 hr; type: functional
[9] = tested on: Mus musculus; assay: Compound was evaluated for its protective activity against acetaminophen (750 mg ([…]) /kg) toxicity, given intraperitoneally in mice and the survival of the mice was determined at 48 h; 13/24; type: functional
Procedure, shortened: as §2

[10] = tested on: Mus musculus; assay: Compound was evaluated for its protective activity against acetaminophen (750 mg ([…]) /kg) toxicity, given intraperitoneally in mice and the survival of the mice was determined at 48 h; 24/24; type: functional
Procedure, shortened: as §2

[11] = tested on: Mus musculus; assay: Compound was evaluated for its protective activity against acetaminophen (750 mg ([…]) /kg) toxicity, given intraperitoneally in mice and the survival of the mice was determined at 48 h; 19/24; type: functional
Procedure, shortened: as §2

[12] = tested on: Mus musculus; assay: Compound was evaluated for its protective activity against acetaminophen (750 mg ([…]) /kg) toxicity, given intraperitoneally in mice and the survival of the mice was determined at 48 h; 30/30; type: functional
Procedure, shortened: as §2

[13] = organism: Mus musculus; assay: Compound was evaluated for the excretion of 14CO2 (carbon dioxide) in expired air of mice and the activity was determined as percent of dose excreted as 14CO2 at following time intervals - 12-16 h; type: functional
Procedure, shortened: (§3)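 Mice were dosed with thiazolidine carrying 14C at ring C-2 and the methyl carbon. Expired 14CO2 was trapped, and the trap was changed at 4, 8, 12, 16 and 24 h. Aliquots were counted by liquid scintillation against an aqueous Na2 14CO3 standard and expressed as percent of dose. The experiment was repeated in a second mouse (24 g, 2.57 mmol/kg).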

[14] = organism: Mus musculus; assay: Compound was evaluated for the excretion of 14CO2 (carbon dioxide) in expired air of mice and the activity was determined as percent of dose excreted as 14CO2 at following time intervals - 8-12h; type: functional
Procedure, shortened: as §3

[15] = organism: Mus musculus; assay: Compound was evaluated for the excretion of 14CO2 (carbon dioxide) in expired air of mice and the activity was determined as percent of dose excreted as 14CO2 at following time intervals - 16-24h; type: functional
Procedure, shortened: as §3

[16] = organism: Mus musculus; assay: Compound was evaluated for the excretion of 14CO2 (carbon dioxide) in expired air of mice and the activity was determined as percent of dose excreted as 14CO2 at following time intervals - 4-8h; type: functional
Procedure, shortened: as §3

[17] = tested on: Mus musculus; assay: Compound was evaluated for its protective activity against acetaminophen (750 mg ([…]) /kg) toxicity, given intraperitoneally in mice and the survival of the mice was determined at 48 h; 28/30; type: functional
[18] = organism: Mus musculus; assay: Compound was evaluated for the excretion of 14CO2 (carbon dioxide) in expired air of mice and the activity was determined as percent of dose excreted as 14CO2 at following time intervals - 0-4 hr; type: functional
Procedure, shortened: as §3

[19] = tested on: Mus musculus; assay: Compound was evaluated for its protective activity against acetaminophen (750 mg ([…]) /kg) toxicity, given intraperitoneally in mice and the survival of the mice was determined at 48 h; 17/17; type: functional

Compound: O=C(O)[C@@H]1CSC(c2ccccc2)N1 (some centres undefined)
- No. of animals with liver necrosis [1]: 2
- No. of animals with liver necrosis [2]: 6
- No. of animals with liver necrosis [3]: 7
- No. of animals with liver necrosis [4]: 3
- Survival [5]: 23

Compound: CC1N[C@@H](C(=O)O)CS1 (some centres undefined)
- Survival [6]: 0
- No. of animals with liver necrosis [7]: 1
- No. of animals with liver necrosis [1]: 17

Compound: O=C(O)[C@@H]1CSC(c2ccncc2)N1 (some centres undefined)
- No. of animals with liver necrosis [8]: 4
- No. of animals with liver necrosis [1]: 6
- No. of animals with liver necrosis [2]: 5
- No. of animals with liver necrosis [3]: 2
- No. of animals with liver necrosis [4]: 1
- Survival [9]: 13

Compound: CCCCCC1N[C@H](C(=O)O)CS1 (some centres undefined)
- No. of animals with liver necrosis [8]: 2
- No. of animals with liver necrosis [3]: 16
- Survival [10]: 24

Compound: CCC1N[C@H](C(=O)O)CS1 (some centres undefined)
- No. of animals with liver necrosis [8]: 3
- No. of animals with liver necrosis [1]: 6
- Survival [11]: 19
- No. of animals with liver necrosis [2]: 3
- No. of animals with liver necrosis [3]: 3
- No. of animals with liver necrosis [4]: 3

Compound: CCCC1N[C@H](C(=O)O)CS1 (some centres undefined)
- No. of animals with liver necrosis [8]: 6
- No. of animals with liver necrosis [1]: 2
- Survival [12]: 30
- No. of animals with liver necrosis [3]: 9
- No. of animals with liver necrosis [4]: 1

Compound: CC1N[C@H](C(=O)O)CS1 (some centres undefined)
- Of dose excreted [13]: 2.9%
- No. of animals with liver necrosis [1]: 1
- No. of animals with liver necrosis [3]: 17
- Of dose excreted [14]: 4.3%
- Of dose excreted [15]: 3.7%
- Of dose excreted [16]: 7%
- Survival [17]: 28
- Of dose excreted [18]: 61.9%

Compound: CC(=O)N[C@@H](CS)C(=O)O [ACETYLCYSTEINE]
- No. of animals with liver necrosis [8]: 2
- No. of animals with liver necrosis [3]: 15
- Survival [19]: 17
